Laboratory results published in the EternaBench riboswitch data.

System: MS2 coat protein
Test: apparent Kd, MS2 coat protein; higher = weaker binding; RNA-MaP array; FMN 200 µM where present
Summary of the method: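 Each design was made on Illumina sequencing-chip clusters by stalled E. coli RNA polymerase and titrated with SNAP-549-labelled MS2 coat protein from 0.7 or 1.5 nM, doubling to 3 µM, in the absence and then the presence of constant ligand. The buffer was 100 mM Tris-HCl pH 7.5, 80 mM KCl, 4 mM MgCl2, BSA, DTT, yeast tRNA and Tween-20. The apparent Kd is the median of filtered per-cluster fits of binding curves, with green signal normalised to red-channel RNA signal and control-cluster median Fmax.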

[1] = designed as: ON switch for flavin mononucleotide, no ligand
[2] = ligand present: flavin mononucleotide, designed as: ON switch for flavin mononucleotide
[3] = designed as: OFF switch for flavin mononucleotide, no ligand
[4] = ligand present: flavin mononucleotide, designed as: OFF switch for flavin mononucleotide

With “AAUAAACUCACAGGAUAUAGCAGAGGUCGCGUGAACUUACAGGCGACGAGGCUAGAAGGGUGACCACAUGAGGAUCACCCAUGU” the “apparent Kd” value [1] was 858 nM and the “apparent Kd” value [2] was 95.8 nM.
For “AAUAAACUCACAGGAUAUAGCAGAGGUCGCUUGAACUUACAGGCGACGAGGCUAGAAGGGUGACCACAUGAGGAUCACCCAUGU”, the “apparent Kd” value [1] was 1190 nM and the “apparent Kd” value [2] was 135 nM.
“AAUAAACUCACAGGAUAUAGCAGCGGUCGCGUGAACUUACAGGCGACGAGGCUAGAAGGGUGACCACAUGAGGAUCACCCAUGU” was tested, and the “apparent Kd” value [1] was 817 nM and the “apparent Kd” value [2] was 219 nM.
“AAUAAACUCACAGGAUAUAGCAUCGUCGUUGCGAACUUAGCGACGACGAUGCUAGAAGGGUGUAUACAUGAGGAUCACCCAUGU” was tested, and the “apparent Kd” value [1] was 23 nM and the “apparent Kd” value [2] was 11.2 nM.
With “AAUAACAGAGGAUAUACUAUUUUAUGUGUUUAUUGUUUUAAACAUGAGGAUCACCCAUGUAGAAGGCUGAAUAA” the “apparent Kd” value [3] was 29.3 nM and the “apparent Kd” value [4] was 44.3 nM.
In the case of “AAUAACAGAGGAUAUACUAUUUUAUGUGUUUGUUAUUUUAAACAUGAGGAUCACCCAUGUAGAAGGCUGAAUGA”, the “apparent Kd” value [3] is reported as 26.4 nM and the “apparent Kd” value [4] is reported as 26.4 nM.
With “AAUAACCAAGGAUAUACAUGAGGAUCACCCAUGUGGCGUCUGCGAGCUACAUCCCUUAGUAGAAGGUGGACCAG” the “apparent Kd” value [3] was 23.4 nM and the “apparent Kd” value [4] was 27 nM.
For “AAUAGGCUCGCGCAGGAUAUGGAUCAUUCCACAUGAGGAUCACCCAUGUUAAGGAGCCCUUGCAUCCAGAAGGGUGUUGGUCUUU”, the “apparent Kd” value [1] was 35.7 nM and the “apparent Kd” value [2] was 13.1 nM.
With “AAUAUAAAGAGCUGGUAAAACUCGACAUGAGGAUCACCCAUGUAGGAUAUCAGCACGAUAAGUGCUGAGAAGGACAUCCAGCUC” the “apparent Kd” value [3] was 15.4 nM and the “apparent Kd” value [4] was 17.6 nM.
“AAUAUAAAGAGCUGGUAACUCAAAACAUGAGGAUCACCCAUGUAGGAUAUCAGCACGAUAAGUGCUGAGAAGGACAUCCAGCUC” was tested, and the “apparent Kd” value [3] was 16.5 nM and the “apparent Kd” value [4] was 17.2 nM.
In the case of “AAUAUAGAGCUGGAAUAAAACAUCACAUGAGGAUCACCCAUGUAGGAUAUCAGCACGAUAAGUGCUGAGAAGGACAUCCAGCUC”, the “apparent Kd” value [3] is reported as 14.9 nM and the “apparent Kd” value [4] is reported as 14.1 nM.
For “AAUAUGAGCUGGUAUAAAUCCGAAACAUGAGGAUCACCCAUGUAGGAUAUCAGCACGAUAAGUGCUGAGAAGGACAUCCAGCUC”, the “apparent Kd” value [3] was 15.2 nM and the “apparent Kd” value [4] was 16.2 nM.
In the case of “AAUAUGUUGCAGAAGGCCAUGUUGUGGUAGUACCUCAUGACAUGAGGAUCACCCAUGUCUGUGAUGGAGGAUAUGCAAUAUAUU”, the “apparent Kd” value [3] is reported as 8.87 nM and the “apparent Kd” value [4] is reported as 14.8 nM.
For “AAUCCACAUGAGGAUCACCCAUGUCAGGAUAUCGCGCGCGCGUUUUCGGUCUUGCGCGCGAGAAGGGACGGCUG”, the “apparent Kd” value [3] was 26.2 nM and the “apparent Kd” value [4] was 46 nM.
In the case of “AAUCGGGAGCAGAAGGCAUGUCAUAAAACAUGAGGAUCACCCAUGUAGUUAAGGCGAAAGCCGCAUGAGGAUAUGCUCCCGUAA”, the “apparent Kd” value [1] is reported as 5.61 nM and the “apparent Kd” value [2] is reported as 4.69 nM.
In the case of “AAUGAGCAGUAGAAGGCAUGUCUACGGACAUGAGGAUCACCCAUGUAGUGAAUCCGAAAGGAGCAUGAGGAUAUACUGCUCUAA”, the “apparent Kd” value [1] is reported as 143 nM and the “apparent Kd” value [2] is reported as 27.3 nM.
For “AAUGGGCACCAGAAGGACAUGAGGAUCACCCAUGUAGGAUAUGGGCGUUGAAGAUGUCGGAACGAGUUGCUGGAAAGAUAUGGA”, the “apparent Kd” value [1] was 194 nM and the “apparent Kd” value [2] was 20.6 nM.
With “AAUGUCAGAAAGGAUAUGUAACUUGUAACUGUGACAGAAGGUUCGACAUGAGGAUCACCCAUGUUGAUCCAGGU” the “apparent Kd” value [3] was 14.1 nM and the “apparent Kd” value [4] was 26.4 nM.
In the case of “AAUGUGUCAGGAUAUUGUUAGUUUAGUUGUUUGUAUUAGUUCGAGAAGGGACAUGAGGAUCACCCAUGUUGUUU”, the “apparent Kd” value [3] is reported as 30.2 nM and the “apparent Kd” value [4] is reported as 30.6 nM.
For “AAUGUUGGAGGAUAUACGCGAGUGCUCAGUUGGCCCGGUCGACAUGAGGAUCACCCAUGUAGAAGGCCGACGCU”, the “apparent Kd” value [3] was 14.4 nM and the “apparent Kd” value [4] was 16.9 nM.
For “AAUUAACUCACAGGAUAUAGCAGAGGUCGCGCGAACUUACAGGCGACGAGGCUAGAAGGGUGACCACAUGAGGAUCACCCAUGU”, the “apparent Kd” value [1] was 770 nM and the “apparent Kd” value [2] was 72.4 nM.
In the case of “AAUUAAUUAAUUAAUAUACAUGAGGAUCACCCAUGUAAGAUCAAGGAUAUCAGCUCGAAUAGAGCUGAGAAGGUGAUCACAUGU”, the “apparent Kd” value [1] is reported as 533 nM and the “apparent Kd” value [2] is reported as 674 nM.
With “AAUUACAUGUAGAAGGUACUAACAUAAGUGUUGUAAGGAUAUACCAAUUUAUUAGUUUUAAAGAUACAUGAGGAUCACCCAUGU” the “apparent Kd” value [1] was 12.5 nM and the “apparent Kd” value [2] was 8.22 nM.
“AAUUAUUGAUGAGGAUAUUGUGGUGAAACACCACAAGAAGGCAUUAUACACAUGAGGAUCACCCAUGUGAGCCUGAUGCUUAUG” was tested, and the “apparent Kd” value [3] was 16.7 nM and the “apparent Kd” value [4] was 21.2 nM.
With “AAUUAUUUACAGAAGGAGUAAGAUUAUGUAUUACUAGGAUAUGUUCACAUGAGGAUCACCCAUGUCAAAGUAGGUUUUUUAUGU” the “apparent Kd” value [3] was 12.4 nM and the “apparent Kd” value [4] was 12.3 nM.
In the case of “AAUUAUUUUUGAGGAUAUCGUGGUGAAACACCACGAGAAGGCGAGAUAAACAUGAGGAUCACCCAUGUGAGCCUGAUGCUUAUG”, the “apparent Kd” value [3] is reported as 21.2 nM and the “apparent Kd” value [4] is reported as 44.4 nM.
“AAUUGAAACGUAGGAUAUCGCACUAAUUUUAAACGAGAAGGACGUACAUGAGGAUCACCCAUGUUAAAUGGUGUAGAUUAGAUG” was tested, and the “apparent Kd” value [3] was 156 nM and the “apparent Kd” value [4] was 692 nM.
